From article PMC10348038 (Journal of Enzyme Inhibition and Medicinal Chemistry, 2023)
Each block holds one compound with its values, some of them ahead of it.

Columns and labels:
PD-1/PD-L1 interaction = PD-1/PD-L1 interaction (Homo sapiens, UniProt Q9NZQ7); experiment: HTRF PD1/PD-L1 binding assay; details: IC50 against the PD-1/PD-L1 interaction
MDA-MB-231 cells [1] = experiment: CCK-8 cell viability assay, MDA-MB-231; type: cell-based; details: Homo sapiens, MDA-MB-231, 60 h, read-out: IC50 MDA-MB-231
Summary of the method: (§1)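 Cells grown in DMEM or RPMI-1640 with 10% FBS and 1% penicillin-streptomycin at 37 °C, 5% CO2. Seeded in 96-well plates at densities suited to each line's growth rate and settled 8 h, then exposed 60 h to test compound at 0, 1, 2, 4, 8, 16 and 32 μM from 10 mM DMSO stocks. […] CCK-8 added for 0.5–1 h, OD read at 450 nm, viability normalised to control; mean ± SEM, n = 3.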

MCF-7 = experiment: CCK-8 cell viability assay, MCF-7; type: cell-based; details: Homo sapiens, MCF7, 60 h, read-out: IC50 MCF-7
Summary of the method: as §1

A549 = experiment: CCK-8 cell viability assay, A549; type: cell-based; details: Homo sapiens, A549, 60 h, read-out: IC50 A549
Summary of the method: as §1

HCC827 = experiment: CCK-8 cell viability assay, HCC827; type: cell-based; details: Homo sapiens, HCC827, 60 h, read-out: IC50 HCC827
Summary of the method: as §1

MRC-5 cells = experiment: CCK-8 cell viability assay, normal MRC-5 cells; type: cell-based; details: for IC50: Homo sapiens, MRC5, 60 h, read-out: IC50 MRC-5
Summary of the method: as §1

MDA-MB-231 cells [2] = experiment: Colony formation assay; type: cell-based; details: for Clone formation, result in words: positive controls, BMS-202 at 1 µM
Summary of the method: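 MDA-MB-231 seeded at 500 cells/well in 6-well plates, in triplicate. […] Medium renewed every three days. At two weeks: PBS washes, 15 min fixation in 4% paraformaldehyde, 1% crystal violet stain. Colonies of more than 500 cells counted by image analysis; mean ± SEM, n = 3.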

MDA-MB-231 cells [3] = experiment: Wound healing assay; type: cell-based
MDA-MB-231 cells [4] = experiment: Flow cytometry apoptosis analysis; type: cell-based; details: 48 h
p-AKT1 (Ser473) = experiment: Western blot of AKT phosphorylation in MDA-MB-231 cells; type: cell-based; details: 4 μM, 48 h, MDA-MB-231, Western blot
Summary of the method: (§2)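 MDA-MB-231 cells exposed to test compound at 1, 2 and 4 μM for 48 h. Lysates run on SDS-PAGE and transferred to PVDF. Membranes blocked 2 h in 5% BSA/TBST, then probed overnight at 4 °C with antibodies to AKT, p-AKT, mTOR and p-mTOR (1:1000). Mean ± SEM, n = 3.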

p-mTOR = experiment: Western blot of mTOR phosphorylation in MDA-MB-231 cells; type: cell-based; details: 4 μM, 48 h, MDA-MB-231, Western blot
Summary of the method: as §2

MDA-MB-231 tumour = experiment: MDA-MB-231 tumour-bearing nude mouse model; type: in vivo, BALB/c nude mice; details: intraperitoneal, every 2 days, nine administrations, nude mice
Summary of the method: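 Female BALB/c nude mice. MDA-MB-231 cells (within 10 passages) in PBS:Matrigel 1:1 at 3 × 10^7 cells/mL, 100 μL injected subcutaneously into the axilla. From about 200 mm3, test compound given intraperitoneally every 2 days in normal saline with 30% PEG400; cyclophosphamide as comparator. Tumour volume by callipers as length × width² × 0.5. Study ended when control tumours reached 1500 mm3. Tumours excised and weighed; inhibition rate from treated versus control tumour weight.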

PD-L1 = PD-L1 (Homo sapiens, UniProt Q9NZQ7); experiment: Western blot of PD-L1 protein expression in MDA-MB-231 cells; type: cell-based; details: MDA-MB-231, 48 h, 1, 2 and 4 μM
Chain of PD-L1 (Q9NZQ7 19-290): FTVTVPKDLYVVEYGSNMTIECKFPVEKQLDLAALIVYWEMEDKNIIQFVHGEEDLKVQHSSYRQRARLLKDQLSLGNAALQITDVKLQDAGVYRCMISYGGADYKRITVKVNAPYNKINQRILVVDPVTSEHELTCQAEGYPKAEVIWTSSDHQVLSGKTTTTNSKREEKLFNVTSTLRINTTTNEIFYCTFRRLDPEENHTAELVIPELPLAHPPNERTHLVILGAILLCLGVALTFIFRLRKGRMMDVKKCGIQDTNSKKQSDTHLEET
Summary of the method: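 MDA-MB-231 cells treated 48 h with test compound at 1, 2 and 4 μM, BMS202 as positive control; in a further arm, 4 μM with or without GSK-3β inhibitor (40 nM) for 48 h. Lysates separated by SDS-PAGE, transferred to PVDF, blocked 2 h in 5% BSA/TBST, probed overnight at 4 °C with anti-PD-L1 (1:1000). Mean ± SEM, n = 3.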

PD-L1 mRNA = experiment: qPCR of PD-L1 mRNA in MDA-MB-231 cells; type: cell-based; details: MDA-MB-231, 48 h

Chain of PD-1/PD-L1 interaction (Q9NZQ7 19-238 limits assumed): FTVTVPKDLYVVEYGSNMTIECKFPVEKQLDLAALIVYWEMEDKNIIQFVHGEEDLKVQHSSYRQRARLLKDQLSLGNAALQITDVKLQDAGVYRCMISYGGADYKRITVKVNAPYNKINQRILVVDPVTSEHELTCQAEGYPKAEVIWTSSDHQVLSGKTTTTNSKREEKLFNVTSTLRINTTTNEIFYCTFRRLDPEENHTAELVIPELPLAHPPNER

IC50 (PD-1/PD-L1 interaction): < 1 µM
Structure (SMILES): N#Cc1cncc(COc2cc(OCc3cccc(-c4cc(F)ccc4F)c3F)ccc2CNCCO)c1 [7b-4, 5-[2-[(2-Hydroxy-ethylamino)-methyl]-5-(2,2',5'-trifluoro-biphenyl-3-ylmethoxy)-phenoxymethyl]-nicotinonitrile]

IC50 (MDA-MB-231 cells [1]): 4.67 ± 0.79 µM
IC50 (MCF-7): 4.81 ± 0.45 µM
IC50 (A549): 7.27 ± 0.71 µM
IC50 (HCC827): 6.16 ± 0.76 µM
Structure (SMILES): COc1c(COc2ccc(CN[C@H](CO)C(=O)O)c(OCc3cncc(C#N)c3)c2)cccc1-c1ccccc1F [13h-1, N-[2–(5-Cyano-pyridin-3-ylmethoxy)-4-(2'-fluoro-2-methoxy-biphenyl-3-ylmethoxy)-benzyl]-D-serine]
IC50 (MRC-5 cells): 9.31 ± 0.16 µM

IC50 (MDA-MB-231 cells [1]): 4.96 ± 0.82 µM
IC50 (MCF-7): 5.52 ± 0.57 µM
IC50 (A549): 13.5 ± 0.86 µM
IC50 (HCC827): 5.65 ± 0.56 µM
Structure (SMILES): COc1c(COc2cc(OCc3cccc(C#N)c3)c(CNCCO)cc2Cl)cccc1-c1ccccc1F [13h-3, 3-{4-Chloro-5–(2'-fluoro-2-methoxy-biphenyl-3-ylmethoxy)-2-[(2-hydroxy-ethylamino)-methyl]-phenoxymethyl}-benzonitrile]
IC50 (MRC-5 cells): 11.1 ± 0.2 µM

The remaining lines, values behind:

Structure (SMILES): N#Cc1cccc(COc2cc(OCc3cccc(-c4cc(F)ccc4F)c3F)ccc2CNCCO)c1 [7b-2, 3-[2-[(2-Hydroxy-ethylamino)-methyl]-5-(2,2',5'-trifluoro-biphenyl-3-ylmethoxy)-phenoxymethyl]-benzonitrile]
IC50 (PD-1/PD-L1 interaction): < 1 µM

Structure (SMILES): Cc1c(COc2ccc(CNCCN)c(OCc3ccccc3)c2)cccc1-c1ccccc1F [12j-4, N^1-[2-Benzyloxy-4-(2'-fluoro-2-methyl-biphenyl-3-ylmethoxy)-benzyl]-ethane-1,2-diamine]
IC50 (MDA-MB-231 cells [1]): 2.68 ± 0.27 µM
IC50 (MCF-7): 4.71 ± 0.44 µM
IC50 (A549): 7.79 ± 0.69 µM
IC50 (HCC827): 3.24 ± 0.09 µM
IC50 (MRC-5 cells): 10.3 ± 0.12 µM
IC50 against MRC-5 cells relative to IC50 against MDA-MB-231 cells (MRC-5 cells; selectivity normal vs cancer cells): 3.83 fold
MDA-MB-231 cells' proliferation rate (clone formation) (MDA-MB-231 cells [2]; 1 µM, treated 24 h, colonies after two weeks): 40%
inhibition at 1 µM (MDA-MB-231 cells [3]; Homo sapiens, MDA-MB-231, read-out: Migration inhibition rate): 50%
Apoptotic ratio (MDA-MB-231 cells [4]; 4 μM): exceeded 40.42%
Inhibition rate of AKT type I phosphorylated form expression (p-AKT1 (Ser473)): 90%
Inhibition rate of phosphorylated mTOR expression (p-mTOR): 40%
Tumour inhibition rate (MDA-MB-231 tumour; 10 mg/kg): 39.04%
Tumour inhibition rate (MDA-MB-231 tumour; 20 mg/kg): 62.54%
PD-L1 protein expression, result in words (PD-L1): down-regulated
PD-L1 mRNA, result in words (PD-L1 mRNA): decreased

Structure (SMILES): COc1nc(OCc2cccc(-c3ccccc3)c2C)ccc1CNCCNC(C)=O [BMS-202, reference compound]
Clone formation, result in words (MDA-MB-231 cells [2]): scarce inhibition activity
Migration inhibition, result in words (MDA-MB-231 cells [3]; MDA-MB-231, positive control): can hardly inhibit the cancer cells’ migration

Structure (SMILES): CC(=O)O[C@H]1C(=O)[C@@]2(C)[C@H]([C@H](OC(=O)c3ccccc3)[C@]3(O)C[C@H](OC(=O)[C@H](O)[C@@H](NC(=O)c4ccccc4)c4ccccc4)C(C)=C1C3(C)C)[C@]1(OC(C)=O)CO[C@@H]1C[C@@H]2O [paclitaxel, reference compound]
Clone formation, result in words (MDA-MB-231 cells [2]): Few colonies can be observed
Tumour cell apoptosis (MDA-MB-231 cells [4]; 1 μM): approximately 60%
